Screening data deposited in PubChem by several laboratories.
Compounds with a hit are over-represented: about 4.3% of the library has one in this group of screens.
FLuc inhib CS: counter-screen for luciferase assay inhibitors: firefly luciferase inhibition; P08659; ATPLite firefly luciferase biochemical luminescence, 10 min; inhibition, % at 10 µM; 1.5% of 200,000 active;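 active means inhibition above about 50% when tested at 10 µM, limit read from the data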
Target sequence (P08659 whole entry, looked up): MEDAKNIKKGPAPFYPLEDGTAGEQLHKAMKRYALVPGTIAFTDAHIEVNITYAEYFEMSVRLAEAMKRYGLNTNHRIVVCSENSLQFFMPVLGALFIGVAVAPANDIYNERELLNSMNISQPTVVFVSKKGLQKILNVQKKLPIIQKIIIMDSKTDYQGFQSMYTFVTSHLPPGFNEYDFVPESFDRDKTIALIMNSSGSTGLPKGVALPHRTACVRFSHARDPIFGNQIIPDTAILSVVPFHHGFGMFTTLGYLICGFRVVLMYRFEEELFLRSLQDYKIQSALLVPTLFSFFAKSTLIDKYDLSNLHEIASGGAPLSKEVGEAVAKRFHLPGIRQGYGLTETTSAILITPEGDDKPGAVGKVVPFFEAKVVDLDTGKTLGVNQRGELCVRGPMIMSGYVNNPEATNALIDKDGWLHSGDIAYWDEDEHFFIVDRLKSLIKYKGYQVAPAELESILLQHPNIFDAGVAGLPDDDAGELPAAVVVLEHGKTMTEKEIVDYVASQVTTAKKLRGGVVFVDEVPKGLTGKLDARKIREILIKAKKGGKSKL
FLuc act counter: firefly luciferase counter-screen for stimulation assays; ATPlite luciferase biochemical, luminescence, 10 min; 0 = ATP-free wells, 1 = DMSO control; activation factor at 10 µM; 200,000 tested, under 10 active; AID 1027;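 active means luciferase activation factor, scaled between plate controls, of at least 2 with compound at 10 µM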
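Material: luciferase plus luciferin reagent, cell-free. Medium: PBS buffer for ATP. Also added: ATP substrate, dispensed from a 10.24 µM working solution in PBS. Doses: test compounds dosed from 2 mM stocks in 100% DMSO. Incubation: 10 min post-reagent at room temperature. Technique: light output (luminescence). Read-out basis: luminescence gain marking luciferase activators.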
APP 5'UTR act: APP 5'UTR luciferase reporter activation | activation, % at 2 µM | AID 1276 | 1% of 190,000 active | SH-SY5Y APP 5'UTR luciferase reporter, luminescence; zero percent = DMSO vehicle wells;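 active means activation above a set limit, based on mean plus 3 SD of controls, cut at about 140% in these data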
NF-kB neuron act: raises NF-kB expression in human neuronal cells; NF-kB reporter expression; active compounds read high; 1.6% of 190,000 active; AID 1239; fold change at 12.5 µM; in the data active means fold change above about 3.3
sdo1 growth: restores growth of sdo1-depleted yeast. AID 817. S. cerevisiae sdo1-depleted JHY4D growth rescue, OD600 30 h; active compounds read high; pdr5 snq2 efflux-pump mutant strain. z-score at 10 µM. 0.21% of 140,000 active;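 active means z-score above 3 at both the 24 hr and the 30 hr optical density reads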;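 further: z-score against mean and SD of all compound wells on the same plate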
STAT1 act: activators of IFN-gamma induced STAT1 signaling; activation (% of control), % at 5.5 µM; NIH 3T3 STAT1-luciferase reporter, luminescence; 100% = IFN-gamma alone, no compound; 2.6% of 200,000 active;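 active means activation above the screen-wide mean activation plus 3 SD, cut at about 130% in these data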;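 further: raw ratio to IFN-gamma control signal so 100% means no change and 0% no light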
Starred values were filed as active, the others as inactive.

How did CN1CCN(c2ccc(C(=O)c3ccc(F)cc3)cc2)CC1 do in these assays?
FLuc inhib CS: 14; FLuc act counter: 0.9; APP 5'UTR act: 75; NF-kB neuron act: 2.7; sdo1 growth: -0.54; STAT1 act: 136*

Results for Cc1scc(C(=O)NNC(=S)NC(C)c2ccccc2)c1C (configuration not stated) ?
FLuc inhib CS: 0; FLuc act counter: 1; APP 5'UTR act: 13; NF-kB neuron act: 0.74; sdo1 growth: 0.49; STAT1 act: 97

What do the screens show for `CCOC(=O)c1cc(NC(=O)Nc2nccs2)c(C)nc1C`?
FLuc inhib CS: -4; FLuc act counter: 1; APP 5'UTR act: 8; NF-kB neuron act: 0.96; sdo1 growth: 0.29; STAT1 act: 110

Results for Nc1nonc1N/N=C/c1c(O)ccc2ccccc12 ?
FLuc inhib CS: -3; FLuc act counter: 1; APP 5'UTR act: -3; NF-kB neuron act: 3.3; STAT1 act: 75

What do the screens show for `O=C1OCC2=C1C(c1ccc(F)cc1)c1cc3c(cc1N2)OCCO3` (configuration not stated)?
FLuc inhib CS: 0; FLuc act counter: 1; APP 5'UTR act: -94; NF-kB neuron act: 2.9; STAT1 act: 99

What do the screens show for `S=C(N/N=C/c1ccc2ncccc2c1)Nc1ccccc1`?
FLuc inhib CS: 55*; FLuc act counter: 0.5; APP 5'UTR act: 1; NF-kB neuron act: 0.97; STAT1 act: 105

How did CC(=O)NC(Cc1cccc(F)c1)C(=O)NC1CCN(c2nnnn2-c2ccccc2)CC1 (configuration not stated) do in these assays?
FLuc inhib CS: -6; FLuc act counter: 1.1; APP 5'UTR act: -6; NF-kB neuron act: 0.94; STAT1 act: 96

Results for Cc1cc(C)cc(C(=O)Nc2ccc(NC(=O)Cc3ccccc3)cc2)c1 ?
FLuc inhib CS: -3; FLuc act counter: 1; APP 5'UTR act: -17; NF-kB neuron act: 0.99; STAT1 act: 98

How did Cc1ccccc1NC(=O)c1onc2c1CCCC2 do in these assays?
FLuc inhib CS: 63*; FLuc act counter: 0.4; APP 5'UTR act: 94; NF-kB neuron act: 3.6*; sdo1 growth: -0.42; STAT1 act: 142*

What do the screens show for `Cc1ccc(NC(=O)c2nnn(-c3cc(C)cc(C)c3)c2N)cc1`?
FLuc inhib CS: -8; FLuc act counter: 1.1; APP 5'UTR act: 27; NF-kB neuron act: 1.5; sdo1 growth: -0.33; STAT1 act: 129*

Results for CCOc1cccc2cc(-c3csc(NC(=O)CCC(=O)NCCN4CCCCC4C)n3)c(=O)oc12 (configuration not stated) ?
FLuc inhib CS: 29; FLuc act counter: 0.7; APP 5'UTR act: 178*; NF-kB neuron act: 6.8*; STAT1 act: 145*

Results for COc1cc(C=O)ccc1OCc1ccc(Cl)nc1 ?
FLuc inhib CS: 59*; FLuc act counter: 0.4; APP 5'UTR act: 63; STAT1 act: 136*

What do the screens show for `Cc1ccc(-n2ncc3c(N4CCN(c5ccccc5)CC4)ncnc32)c(C)c1`?
FLuc inhib CS: -4; FLuc act counter: 1; APP 5'UTR act: 38; NF-kB neuron act: 0.35; sdo1 growth: -0.28; STAT1 act: 94

Results for COc1cccc(/C=N/NC(=S)Nc2cccc(C(=O)O)c2)c1O ?
FLuc inhib CS: 62*; FLuc act counter: 0.4; APP 5'UTR act: -1; NF-kB neuron act: 1.8; STAT1 act: 36

How did COc1ccc(/C=N/Nc2nc(Nc3ccccc3)nc(N3CCCC3)n2)cc1[N+](=O)[O-] do in these assays?
FLuc inhib CS: -1; FLuc act counter: 1; APP 5'UTR act: -19; NF-kB neuron act: 0.54; STAT1 act: 102

What do the screens show for `Cc1cc(C)c2nc(NC(=O)c3cc(C)on3)sc2c1`?
FLuc inhib CS: 1; FLuc act counter: 1; APP 5'UTR act: 19; NF-kB neuron act: 1.6; sdo1 growth: -0.68; STAT1 act: 103

What do the screens show for `O=C(Nc1ccc2c(c1)nc1n2CCSC1)c1ccccc1`?
FLuc inhib CS: 80*; FLuc act counter: 0.2; APP 5'UTR act: 120; NF-kB neuron act: 3.3*; sdo1 growth: -0.91; STAT1 act: 116

What do the screens show for `COc1ccc(-c2cc(C(=O)N3CCN(c4ccccn4)CC3)c3ccccc3n2)cc1`?
FLuc inhib CS: 80*; FLuc act counter: 0.2; APP 5'UTR act: 69; NF-kB neuron act: 1; sdo1 growth: -1.2; STAT1 act: 108
